The source made the active and inactive calls. The calls are words filed in the database; no cut-off is given here.
Columns and labels:
[1] = test system: Human immunodeficiency virus 2; experiment: Antiviral activity against HIV2 ROD in MT4 cells assessed as inhibition of virus-induced cytopathic effect by MTT assay; assay type: functional, organism-based
Method in brief: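 MT-4 cells infected with HIV-2 ROD; protection from cytopathic effect read by MTT assay; EC50 is the concentration blocking 50% of virus-induced cell killing.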

[2] = Cytotoxicity against human MT4 cells; assay type: cell-based
Method in brief: (§1)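 Mock-infected CEM-SS or MT-4 cells run alongside the antiviral cultures; CC50 is the concentration causing death of 50% of the cells.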

[3] = biological target: Human immunodeficiency virus type 1 reverse transcriptase (Human immunodeficiency virus 1, UniProt Q72547); experiment: Inhibition of HIV1 reverse transcriptase
Method in brief: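 Recombinant HIV-1 RT, p66/51 heterodimer; polymerase activity measured with poly(rC).oligo(dG) as template primer.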

[4] = test system: Human immunodeficiency virus 1; experiment: Antiviral activity against HIV1 RF in CEM-SS cells assessed as inhibition of virus-induced cytopathic effect by XTT assay; assay type: functional, organism-based; details: Human immunodeficiency virus 1, RF
Method in brief: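 CEM-SS cells infected with HIV-1 RF; XTT cytoprotection read-out; EC50 is the concentration that inhibits 50% of viral cytopathic effect.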

[5] = biological target: 3',5'-cyclic-AMP phosphodiesterase 4B (Homo sapiens) (UniProt Q07343); experiment: Inhibition of PDE4B2 expressed in COS7 cells assessed as cAMP hydrolysis at 100 uM; assay type: cell-based; details: COS-7
Sequence of 3',5'-cyclic-AMP phosphodiesterase 4B (Homo sapiens) (Q07343 whole entry): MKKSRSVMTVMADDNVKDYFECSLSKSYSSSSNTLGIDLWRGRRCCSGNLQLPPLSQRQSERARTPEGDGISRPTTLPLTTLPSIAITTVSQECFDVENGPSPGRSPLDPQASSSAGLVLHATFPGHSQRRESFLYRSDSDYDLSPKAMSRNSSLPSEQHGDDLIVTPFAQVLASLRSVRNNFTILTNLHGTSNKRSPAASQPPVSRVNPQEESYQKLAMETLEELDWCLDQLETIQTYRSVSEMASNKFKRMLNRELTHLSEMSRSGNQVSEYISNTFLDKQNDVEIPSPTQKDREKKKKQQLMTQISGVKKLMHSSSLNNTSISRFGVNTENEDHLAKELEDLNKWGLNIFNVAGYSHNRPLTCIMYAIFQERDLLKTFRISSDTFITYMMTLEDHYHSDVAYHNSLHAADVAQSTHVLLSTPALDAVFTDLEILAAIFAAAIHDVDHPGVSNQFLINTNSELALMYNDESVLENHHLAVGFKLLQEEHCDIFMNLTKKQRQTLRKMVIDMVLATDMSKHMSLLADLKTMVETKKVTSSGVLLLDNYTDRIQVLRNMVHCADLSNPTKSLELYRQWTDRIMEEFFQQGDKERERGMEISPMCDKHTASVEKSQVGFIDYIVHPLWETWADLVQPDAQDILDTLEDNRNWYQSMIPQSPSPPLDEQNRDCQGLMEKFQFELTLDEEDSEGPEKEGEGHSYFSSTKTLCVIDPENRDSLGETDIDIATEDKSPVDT

[6] = Cytotoxicity against human CEM-SS cells; assay type: cell-based; method in brief: as §1
[7] = test system: Human immunodeficiency virus 1; experiment: Antiviral activity against HIV1 3B in MT4 cells assessed as inhibition of virus-induced cytopathic effect by MTT assay; assay type: functional, organism-based; details: Human immunodeficiency virus 1, 3B
Method in brief: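 Cytoprotection in MT-4 cells infected with HIV-1 IIIB, read by MTT assay; EC50 taken as the concentration giving 50% inhibition of viral cytopathic effect.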

Compound | Activity [1] | CC50 [2] | IC50 [3] | EC50 [4] | inhibition [5] | CC50 [6] | EC50 [7] | Activity [5] | EC50 ([1]; Human immunodeficiency virus 2, ROD)
Cc1ccnc2c1NC(=O)c1cccnc1N2C1CC1 | inactive |  |  |  |  |  |  |  | 
COC(=O)CCCC=C(c1cc(C)c2oc(=O)n(C)c2c1)c1cc(C)c2oc(=O)n(C)c2c1 | inactive | 33 µM | 0.5 µM | 0.62 µM | 71% | 31 µM | 0.22 µM |  | 
COC(=O)c1cc(C(=CCCCSC)c2cc(Cl)c(OC)c(C(=O)OC)c2)cc(Cl)c1OC |  |  | > 100 µM | 5.3 µM | 20% | > 20 µM |  |  | 
COC(=O)CCC/C=C(\c1cc(C)c(OC)c(C(=O)OC)c1)c1cc(C)c2oc(=O)n(C)c2c1 | inactive |  |  | 0.03 µM | 72% |  | 0.09 µM |  | 
COC(=O)CCCC=C(c1cc(Br)c(OC)c(C(=O)OC)c1)c1cc(Br)c(OC)c(C(=O)OC)c1 | inactive |  |  | 0.001 µM | 40% |  |  |  | 
CCCCCC=C(c1cc(Cl)c(OC)c(C(=O)OC)c1)c1cc(Cl)c(OC)c(C(=O)OC)c1 |  |  |  | 16 µM |  | > 29 µM |  | inactive | 
COC(=O)c1cc(C(=CCCCc2ccccc2)c2cc(Br)c(OC)c(C(=O)OC)c2)cc(Br)c1OC |  | > 198 µM | > 100 µM |  |  | > 200 µM |  | inactive | 21 µM
COc1ccc(C2CNC(=O)C2)cc1OC1CCCC1 (stereo not drawn) |  |  |  |  | 100% |  |  |  | 
